Source: ChEMBL document CHEMBL1132273, “Subtype-selective N-methyl-D-aspartate receptor antagonists: synthesis and biological evaluation of 1-(arylalkynyl)-4-benzylpiperidines” (J Med Chem, 1999)

Assays:
[1] = molecular target: T1, Glutamate NMDA receptor; Grin1/Grin2b (Rattus norvegicus, UniProt P35439+Q00960); test: Antagonistic activity against rat NR1A/2B receptor expressed in Xenopus oocytes; format: functional, cell-based, Oocyte
Method in brief: (§1)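 Cloned NR1A/2B receptors in oocytes, recorded by two-electrode voltage clamp at -70 mV in nominally Ca2+-free Ringer (pH 7.4). Drugs are bath perfused, with final DMSO 0.1–1%. IC50 for inhibition of NMDA responses is fitted from partial 3–5 point curves, with the residual fractional response ('min') fixed at 0.15. Mean ± SEM.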

[2] = molecular target: T2, Glutamate NMDA receptor; Grin1/Grin2c (Rattus norvegicus, UniProt P35439+Q00961); test: The compound was tested for antagonistic activity against rat NR1A/2C receptor expressed in Xenopus oocytes; format: functional, cell-based, Oocyte
T2 sequence (Q00961 whole entry, other chains not shown, the tested form may be a part): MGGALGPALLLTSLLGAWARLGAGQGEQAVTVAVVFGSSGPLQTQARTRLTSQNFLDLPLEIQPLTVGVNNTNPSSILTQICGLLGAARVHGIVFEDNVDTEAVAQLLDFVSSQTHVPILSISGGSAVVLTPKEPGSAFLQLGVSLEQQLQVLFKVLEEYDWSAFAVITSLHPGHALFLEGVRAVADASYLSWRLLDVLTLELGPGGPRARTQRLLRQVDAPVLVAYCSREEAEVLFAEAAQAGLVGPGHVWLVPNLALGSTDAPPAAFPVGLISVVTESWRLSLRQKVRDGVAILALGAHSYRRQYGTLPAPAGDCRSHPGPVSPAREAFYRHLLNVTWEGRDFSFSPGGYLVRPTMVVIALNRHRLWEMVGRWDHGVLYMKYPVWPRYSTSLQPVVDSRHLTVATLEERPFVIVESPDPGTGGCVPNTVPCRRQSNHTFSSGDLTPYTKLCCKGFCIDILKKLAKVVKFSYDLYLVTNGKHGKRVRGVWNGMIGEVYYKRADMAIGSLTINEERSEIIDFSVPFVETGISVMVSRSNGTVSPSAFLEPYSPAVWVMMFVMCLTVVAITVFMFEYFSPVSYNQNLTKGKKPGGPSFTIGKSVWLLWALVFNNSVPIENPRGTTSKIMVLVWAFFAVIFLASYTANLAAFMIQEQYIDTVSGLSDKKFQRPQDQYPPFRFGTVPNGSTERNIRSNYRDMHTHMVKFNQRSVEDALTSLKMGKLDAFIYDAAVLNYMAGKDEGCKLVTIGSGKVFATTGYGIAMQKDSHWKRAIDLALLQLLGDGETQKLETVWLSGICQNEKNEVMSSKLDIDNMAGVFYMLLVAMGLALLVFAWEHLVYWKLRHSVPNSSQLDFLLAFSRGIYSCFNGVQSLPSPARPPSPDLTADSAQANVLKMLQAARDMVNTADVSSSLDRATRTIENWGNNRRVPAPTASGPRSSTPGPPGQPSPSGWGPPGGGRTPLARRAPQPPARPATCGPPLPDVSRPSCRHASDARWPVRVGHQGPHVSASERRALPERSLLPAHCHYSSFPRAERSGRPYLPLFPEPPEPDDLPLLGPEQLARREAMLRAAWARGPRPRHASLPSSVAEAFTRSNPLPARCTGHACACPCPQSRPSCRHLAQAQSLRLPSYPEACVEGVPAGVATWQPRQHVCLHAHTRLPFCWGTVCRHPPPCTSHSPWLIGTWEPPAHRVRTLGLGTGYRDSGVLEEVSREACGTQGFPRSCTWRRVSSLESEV
Method in brief: (§2)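 Drugs are given by bath perfusion at 7–10 mL/min, with final DMSO 0.1–1%. Inhibition of NMDA responses is measured, and IC50 is fitted from partial 3–5 point concentration–inhibition curves with a free residual minimum. Mean ± SEM, n as reported.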

[3] = molecular target: T3, Glutamate NMDA receptor; Grin1/Grin2a (Rattus norvegicus, UniProt P35439+Q00959); test: Antagonistic activity against rat NR1A/2A receptor, expressed in Xenopus oocytes; format: functional, cell-based, Oocyte
T3 sequence (Q00959 whole entry, other chains not shown): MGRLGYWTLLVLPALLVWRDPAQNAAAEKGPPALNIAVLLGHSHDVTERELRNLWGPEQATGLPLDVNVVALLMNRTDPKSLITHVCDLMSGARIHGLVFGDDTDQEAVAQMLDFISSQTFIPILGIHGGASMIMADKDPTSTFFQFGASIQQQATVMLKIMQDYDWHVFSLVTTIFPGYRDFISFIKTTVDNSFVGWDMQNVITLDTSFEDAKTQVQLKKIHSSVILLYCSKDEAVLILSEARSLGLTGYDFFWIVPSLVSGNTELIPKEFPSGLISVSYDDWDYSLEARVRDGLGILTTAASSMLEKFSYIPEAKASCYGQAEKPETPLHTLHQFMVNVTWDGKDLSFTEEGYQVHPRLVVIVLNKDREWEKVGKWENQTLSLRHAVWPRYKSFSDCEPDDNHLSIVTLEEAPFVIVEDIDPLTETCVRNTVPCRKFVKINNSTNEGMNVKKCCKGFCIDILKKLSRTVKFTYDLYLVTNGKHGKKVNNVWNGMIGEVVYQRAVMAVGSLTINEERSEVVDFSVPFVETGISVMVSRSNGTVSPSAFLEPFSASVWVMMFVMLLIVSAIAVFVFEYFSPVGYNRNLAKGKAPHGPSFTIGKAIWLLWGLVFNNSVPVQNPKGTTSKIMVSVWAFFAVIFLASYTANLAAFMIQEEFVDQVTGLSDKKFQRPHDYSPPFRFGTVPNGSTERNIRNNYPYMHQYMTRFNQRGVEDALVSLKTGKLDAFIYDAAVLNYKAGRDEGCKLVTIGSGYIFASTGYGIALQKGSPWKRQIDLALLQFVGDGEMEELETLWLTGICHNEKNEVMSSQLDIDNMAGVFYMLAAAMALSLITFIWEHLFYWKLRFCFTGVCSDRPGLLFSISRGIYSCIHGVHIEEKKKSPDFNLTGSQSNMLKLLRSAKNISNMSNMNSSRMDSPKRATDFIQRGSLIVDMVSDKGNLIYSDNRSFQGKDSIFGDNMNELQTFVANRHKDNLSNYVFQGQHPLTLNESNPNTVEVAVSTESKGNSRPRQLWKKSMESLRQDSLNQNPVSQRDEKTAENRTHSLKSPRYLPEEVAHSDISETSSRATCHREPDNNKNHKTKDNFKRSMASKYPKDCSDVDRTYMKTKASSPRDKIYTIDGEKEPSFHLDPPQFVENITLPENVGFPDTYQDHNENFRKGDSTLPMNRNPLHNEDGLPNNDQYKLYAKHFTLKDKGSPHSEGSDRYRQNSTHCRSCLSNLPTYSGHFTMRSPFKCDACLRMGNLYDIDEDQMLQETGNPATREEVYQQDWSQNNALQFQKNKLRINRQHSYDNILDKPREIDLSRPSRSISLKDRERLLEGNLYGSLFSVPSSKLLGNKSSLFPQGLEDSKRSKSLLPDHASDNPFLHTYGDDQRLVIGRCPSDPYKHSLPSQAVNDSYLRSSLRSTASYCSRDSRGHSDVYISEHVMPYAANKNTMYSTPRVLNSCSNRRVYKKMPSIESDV
Method in brief: as §2, with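 “Two-electrode voltage clamp at -70 mV in nominally Ca2+-free Ringer (NaCl 115, KCl 2, BaCl2 1.8, HEPES 5 mM, pH 7.4). Drugs” for “Drugs”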

[4] = Antagonistic activity against rat NR1A/2A receptor, expressed in Xenopus oocytes.; format: functional, cell-based; details: Oocyte
Method in brief: as §2, with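 “Two-electrode voltage clamp at -70 mV in nominally Ca2+-free Ringer (NaCl 115, KCl 2, BaCl2 1.8, HEPES 5 mM, pH 7.4). Drugs” for “Drugs”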

[5] = molecular target: T4, Adrenergic receptor alpha-1 (Rattus norvegicus, UniProt P15823+P23944+P43140); test: Binding affinity against alpha-1 adrenergic receptor from rat using [3H]-prazosin as radioligand; format: protein assay
T4 sequence (P15823 whole entry): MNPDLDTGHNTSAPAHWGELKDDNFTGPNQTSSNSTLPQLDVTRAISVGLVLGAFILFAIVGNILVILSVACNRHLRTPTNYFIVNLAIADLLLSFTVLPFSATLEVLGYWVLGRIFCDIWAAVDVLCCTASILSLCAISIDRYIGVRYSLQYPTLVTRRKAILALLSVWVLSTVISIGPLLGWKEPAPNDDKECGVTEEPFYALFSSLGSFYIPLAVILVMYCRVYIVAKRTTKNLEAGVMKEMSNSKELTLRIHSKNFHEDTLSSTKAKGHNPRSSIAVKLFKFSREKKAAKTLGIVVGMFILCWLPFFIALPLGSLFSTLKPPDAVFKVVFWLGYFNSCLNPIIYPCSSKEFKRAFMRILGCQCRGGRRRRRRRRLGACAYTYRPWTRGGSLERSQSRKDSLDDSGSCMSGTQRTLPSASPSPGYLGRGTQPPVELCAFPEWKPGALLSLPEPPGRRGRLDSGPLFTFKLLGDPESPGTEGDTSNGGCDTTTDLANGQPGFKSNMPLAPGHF
T4 sequence (P23944 whole entry): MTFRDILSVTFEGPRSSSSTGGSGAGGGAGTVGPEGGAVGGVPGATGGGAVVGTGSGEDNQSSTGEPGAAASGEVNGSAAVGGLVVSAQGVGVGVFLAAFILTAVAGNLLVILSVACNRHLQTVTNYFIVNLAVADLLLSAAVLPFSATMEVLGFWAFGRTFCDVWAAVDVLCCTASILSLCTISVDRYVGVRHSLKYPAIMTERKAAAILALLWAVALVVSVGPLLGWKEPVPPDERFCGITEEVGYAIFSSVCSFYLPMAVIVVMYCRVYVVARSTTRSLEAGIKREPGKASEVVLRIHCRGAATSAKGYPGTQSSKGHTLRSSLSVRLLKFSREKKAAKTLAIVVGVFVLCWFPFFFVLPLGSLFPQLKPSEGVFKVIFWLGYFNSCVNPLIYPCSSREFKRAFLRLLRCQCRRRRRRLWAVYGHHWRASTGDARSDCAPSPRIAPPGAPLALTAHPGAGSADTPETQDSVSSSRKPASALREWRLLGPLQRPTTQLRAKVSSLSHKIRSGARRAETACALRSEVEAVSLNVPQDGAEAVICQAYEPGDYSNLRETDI
T4 sequence (P43140 whole entry): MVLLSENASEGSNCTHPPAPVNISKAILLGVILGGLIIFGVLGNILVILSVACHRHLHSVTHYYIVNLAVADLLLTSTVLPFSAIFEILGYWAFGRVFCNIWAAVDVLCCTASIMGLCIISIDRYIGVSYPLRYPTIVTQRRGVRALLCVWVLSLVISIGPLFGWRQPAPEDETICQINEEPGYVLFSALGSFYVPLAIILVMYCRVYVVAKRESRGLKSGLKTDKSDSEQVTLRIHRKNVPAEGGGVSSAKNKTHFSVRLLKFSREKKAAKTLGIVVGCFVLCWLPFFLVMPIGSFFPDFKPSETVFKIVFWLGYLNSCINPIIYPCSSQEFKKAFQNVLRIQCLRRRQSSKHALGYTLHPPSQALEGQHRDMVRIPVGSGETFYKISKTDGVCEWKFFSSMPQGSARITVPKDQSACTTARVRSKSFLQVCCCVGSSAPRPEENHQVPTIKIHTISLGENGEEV
Method in brief: (§3)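 Rat cortical membranes (Sprague–Dawley, triple-washed; 200 μg protein) incubated with 0.8 nM [3H]prazosin in 140 mM NaCl/5 mM MgCl2/50 mM Tris-HCl pH 7.4, 60 min at room temperature. Nine concentrations in duplicate, 1% DMSO final. Nonspecific binding defined by 10 μM phentolamine.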

D(2) dopamine receptor = D(2) dopamine receptor (Rattus norvegicus, UniProt P61169); test: Binding affinity against Dopamine receptor D2 from rat using [3H]raclopride as radioligand
Sequence of D(2) dopamine receptor (P61169 whole entry): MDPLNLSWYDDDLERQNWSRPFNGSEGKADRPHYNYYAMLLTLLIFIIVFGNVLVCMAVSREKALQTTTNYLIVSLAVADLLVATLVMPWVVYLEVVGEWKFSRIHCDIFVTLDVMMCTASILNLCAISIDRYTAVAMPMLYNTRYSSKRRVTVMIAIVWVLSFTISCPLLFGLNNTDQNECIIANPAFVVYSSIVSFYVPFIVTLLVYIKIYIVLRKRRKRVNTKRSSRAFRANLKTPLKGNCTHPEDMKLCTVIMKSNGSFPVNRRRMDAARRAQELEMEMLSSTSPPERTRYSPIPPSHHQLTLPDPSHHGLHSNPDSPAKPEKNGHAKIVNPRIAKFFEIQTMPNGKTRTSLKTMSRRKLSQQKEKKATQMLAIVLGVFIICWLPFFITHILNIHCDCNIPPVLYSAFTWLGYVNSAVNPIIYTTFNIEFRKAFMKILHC
Method in brief: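 Washed Sprague–Dawley rat striatal membranes (200 μg protein) incubated with 3 nM [3H]raclopride in 120 mM NaCl/5 mM KCl/50 mM Tris-HCl pH 7.4, 60 min at room temperature. Nine concentrations in duplicate, 1% DMSO final. Nonspecific binding with 300 μM sulpiride.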

[6] = molecular target: T3, Glutamate NMDA receptor; Grin1/Grin2a; test: Antagonistic activity against rat N-methyl-D-aspartate glutamate receptor 1/2A, expressed in Xenopus oocytes; format: functional, cell-based, Oocyte
Method in brief: as §2, with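 “Two-electrode voltage clamp at -70 mV in nominally Ca2+-free Ringer (NaCl 115, KCl 2, BaCl2 1.8, HEPES 5 mM, pH 7.4). Drugs” for “Drugs”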

[7] = molecular target: T1, Glutamate NMDA receptor; Grin1/Grin2b; test: Antagonistic activity against rat N-methyl-D-aspartate glutamate receptor 1/2B expressed in Xenopus oocytes; format: functional, cell-based, Oocyte; method in brief: as §1
[8] = molecular target: T2, Glutamate NMDA receptor; Grin1/Grin2c; test: Antagonistic activity against rat N-methyl-D-aspartate glutamate receptor 1/2C expressed in Xenopus oocytes; format: functional, cell-based, Oocyte
Method in brief: as §2, with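 “Two-electrode voltage clamp at -70 mV in nominally Ca2+-free Ringer (NaCl 115, KCl 2, BaCl2 1.8, HEPES 5 mM, pH 7.4). Drugs” for “Drugs”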

[9] = molecular target: T4, Adrenergic receptor alpha-1; test: The compound was tested for binding affinity against Alpha-1 adrenergic receptor from rat using [3H]prazosin as radioligand; format: protein assay; method in brief: as §3

T1 sequence (Q00960 whole entry, other chains not shown, the tested form may be a part): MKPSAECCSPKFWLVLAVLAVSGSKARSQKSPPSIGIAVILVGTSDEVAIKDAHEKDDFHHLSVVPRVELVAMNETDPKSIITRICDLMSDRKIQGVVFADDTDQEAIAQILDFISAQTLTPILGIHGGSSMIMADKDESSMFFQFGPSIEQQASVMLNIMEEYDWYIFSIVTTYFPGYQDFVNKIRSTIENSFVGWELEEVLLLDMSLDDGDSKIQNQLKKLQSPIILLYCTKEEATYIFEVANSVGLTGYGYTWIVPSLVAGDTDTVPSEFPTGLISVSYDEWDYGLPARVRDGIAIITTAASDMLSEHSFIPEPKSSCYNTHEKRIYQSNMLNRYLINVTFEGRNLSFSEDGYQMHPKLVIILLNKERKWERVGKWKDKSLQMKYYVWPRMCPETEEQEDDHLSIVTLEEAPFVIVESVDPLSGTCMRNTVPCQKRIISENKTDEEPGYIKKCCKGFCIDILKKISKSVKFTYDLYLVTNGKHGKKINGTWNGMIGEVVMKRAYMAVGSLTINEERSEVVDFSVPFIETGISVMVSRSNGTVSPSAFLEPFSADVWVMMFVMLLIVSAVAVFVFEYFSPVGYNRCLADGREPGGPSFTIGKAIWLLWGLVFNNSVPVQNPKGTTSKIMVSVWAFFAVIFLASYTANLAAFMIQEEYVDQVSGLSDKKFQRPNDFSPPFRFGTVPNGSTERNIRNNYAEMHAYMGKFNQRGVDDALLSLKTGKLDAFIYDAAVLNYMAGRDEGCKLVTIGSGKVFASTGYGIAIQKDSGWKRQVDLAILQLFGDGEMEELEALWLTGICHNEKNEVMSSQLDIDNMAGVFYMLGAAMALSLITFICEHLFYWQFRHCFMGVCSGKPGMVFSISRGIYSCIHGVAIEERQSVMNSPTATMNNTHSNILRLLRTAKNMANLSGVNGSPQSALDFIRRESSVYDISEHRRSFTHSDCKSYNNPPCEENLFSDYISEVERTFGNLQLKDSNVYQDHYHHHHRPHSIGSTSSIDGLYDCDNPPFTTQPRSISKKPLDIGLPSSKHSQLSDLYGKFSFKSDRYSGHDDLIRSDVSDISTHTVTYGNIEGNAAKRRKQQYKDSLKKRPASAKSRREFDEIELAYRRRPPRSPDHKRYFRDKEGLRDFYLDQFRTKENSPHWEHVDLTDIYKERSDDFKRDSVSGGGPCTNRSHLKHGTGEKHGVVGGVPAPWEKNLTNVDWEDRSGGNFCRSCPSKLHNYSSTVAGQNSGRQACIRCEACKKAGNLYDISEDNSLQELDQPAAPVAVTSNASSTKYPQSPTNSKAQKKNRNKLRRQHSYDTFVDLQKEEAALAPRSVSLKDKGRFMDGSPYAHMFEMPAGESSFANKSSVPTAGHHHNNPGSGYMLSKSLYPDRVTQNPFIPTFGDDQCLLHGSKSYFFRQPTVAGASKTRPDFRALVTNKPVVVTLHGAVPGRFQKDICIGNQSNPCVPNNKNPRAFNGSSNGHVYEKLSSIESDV

Row | Compound | IC50 [1] | IC50 [2] | IC50 [3] | IC50 [4] | IC50 [5] | IC50 (D(2) dopamine receptor) | IC50 [6] | IC50 [7] | IC50 [8] | IC50 [9]
1 | Nc1ccc(C#CCCCN2CCC(Cc3ccccc3)CC2)cc1 | 380 nM | > 100000 nM | 12000 nM | – | – | – | – | – | – | –
2 | C(#Cc1ccccc1)CCN1CCC(Cc2ccccc2)CC1 | 4700 nM | – | – | > 100000 nM | – | – | – | – | – | –
3 | Oc1ccc(C#CCN2CCC(Cc3ccccc3)CC2)cc1 | 100 nM | > 100000 nM | > 100000 nM | – | 1500 nM | 1700 nM | – | – | – | –
4 | Clc1ccccc1C#CCCN1CCC(Cc2ccccc2)CC1 | 1200 nM | > 100000 nM | 85000 nM | – | – | – | – | – | – | –
5 | Nc1ccc(C#CCCN2CCC(Cc3ccc(Cl)cc3)CC2)cc1 | 1200 nM | – | – | – | – | – | – | – | – | –
6 | Nc1ccc(C#CCCN2CCC(Cc3ccc(F)cc3)CC2)cc1 | 260 nM | > 100000 nM | 70000 nM | – | 700 nM | 400 nM | – | – | – | –
7 | CC(=O)Nc1ccc(C#CCCCN2CCC(Cc3ccccc3)CC2)cc1 | – | – | – | – | – | – | > 100000 nM | 1400 nM | > 100000 nM | –
8 | Clc1ccc(C#CCCN2CCC(Cc3ccccc3)CC2)cc1 | 4000 nM | > 100000 nM | 47000 nM | – | – | – | – | – | – | –
9 | NS(=O)(=O)c1ccc(C#CCCN2CCC(Cc3ccccc3)CC2)cc1 | – | – | – | – | – | 100 nM | 22000 nM | 310 nM | > 100000 nM | 1400 nM
10 | Nc1ccc(C#CCCN2CCC(Cc3ccccc3)CC2)cc1 | 430 nM | – | – | – | 1000 nM | 800 nM | – | – | – | –
11 | Oc1ccc(C#CCCN2CCC(Cc3ccccc3)CC2)cc1 | 170 nM | – | > 100000 nM | – | 580 nM | 290 nM | – | – | – | –
12 | CC(=O)Nc1ccc(C#CCCN2CCC(Cc3ccccc3)CC2)cc1 | – | – | – | – | – | 100 nM | > 100000 nM | 260 nM | > 100000 nM | 1100 nM
13 | Cc1ccc(CC2CCN(CCC#Cc3ccc(N)cc3)CC2)cc1 | 310 nM | 27000 nM | 75000 nM | – | 1200 nM | 800 nM | – | – | – | –
14 | CN(C)c1ccc(C#CCCN2CCC(Cc3ccccc3)CC2)cc1 | – | – | – | – | – | – | > 100000 nM | 15000 nM | > 100000 nM | –
15 | CS(=O)(=O)Nc1ccc(C#CCCN2CCC(Cc3ccccc3)CC2)cc1 | – | – | – | – | – | 200 nM | > 100000 nM | 240 nM | > 100000 nM | 1200 nM
16 | Cc1ccc(CC2(O)CCN(CCC#Cc3ccc(N)cc3)CC2)cc1 | 370 nM | > 100000 nM | 68000 nM | – | 85000 nM | 10000 nM | – | – | – | –
17 | NC(=O)c1ccc(C#CCCN2CCC(Cc3ccccc3)CC2)cc1 | – | – | – | – | – | – | > 100000 nM | 2000 nM | > 100000 nM | –
